Experimental data reported in PMC8148065 (Acta Pharmaceutica Sinica. B, 2020).
pIC50: −log10 of the molar value. “Also recorded” adds a separate entry of the source. Each block holds one molecule with its values, some of them ahead of it.

How the values were obtained:
[1] = In vitro metabolic stability in mouse liver microsomes; format: in vitro ADME; details: for half-life at 1 μmol/L: pH 7.4
How it was run: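 Mouse liver microsomes (0.5 mg/mL) were incubated with the test compound (1 μmol/L) and an NADPH regeneration system in phosphate buffer (1.0 mmol/L EDTA), pH 7.4. The reaction was started with NADPH and quenched at 5, 15, 30 and 45 min with acetonitrile plus internal standard. Samples were centrifuged, diluted in water and quantified by LC–MS/MS. t1/2 and CLint are means of duplicates.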

HMGCR [2] = biological target: T1, HMGCR (Mus musculus, UniProt Q01237); test: Hepatic HMGCR level by Western blot in MFD-fed mice; format: in vivo, C57BL/6 mice; details: 20 mg/kg p.o. once daily 5 weeks, 16 h after final gavage
T1 sequence (Q01237 1-887): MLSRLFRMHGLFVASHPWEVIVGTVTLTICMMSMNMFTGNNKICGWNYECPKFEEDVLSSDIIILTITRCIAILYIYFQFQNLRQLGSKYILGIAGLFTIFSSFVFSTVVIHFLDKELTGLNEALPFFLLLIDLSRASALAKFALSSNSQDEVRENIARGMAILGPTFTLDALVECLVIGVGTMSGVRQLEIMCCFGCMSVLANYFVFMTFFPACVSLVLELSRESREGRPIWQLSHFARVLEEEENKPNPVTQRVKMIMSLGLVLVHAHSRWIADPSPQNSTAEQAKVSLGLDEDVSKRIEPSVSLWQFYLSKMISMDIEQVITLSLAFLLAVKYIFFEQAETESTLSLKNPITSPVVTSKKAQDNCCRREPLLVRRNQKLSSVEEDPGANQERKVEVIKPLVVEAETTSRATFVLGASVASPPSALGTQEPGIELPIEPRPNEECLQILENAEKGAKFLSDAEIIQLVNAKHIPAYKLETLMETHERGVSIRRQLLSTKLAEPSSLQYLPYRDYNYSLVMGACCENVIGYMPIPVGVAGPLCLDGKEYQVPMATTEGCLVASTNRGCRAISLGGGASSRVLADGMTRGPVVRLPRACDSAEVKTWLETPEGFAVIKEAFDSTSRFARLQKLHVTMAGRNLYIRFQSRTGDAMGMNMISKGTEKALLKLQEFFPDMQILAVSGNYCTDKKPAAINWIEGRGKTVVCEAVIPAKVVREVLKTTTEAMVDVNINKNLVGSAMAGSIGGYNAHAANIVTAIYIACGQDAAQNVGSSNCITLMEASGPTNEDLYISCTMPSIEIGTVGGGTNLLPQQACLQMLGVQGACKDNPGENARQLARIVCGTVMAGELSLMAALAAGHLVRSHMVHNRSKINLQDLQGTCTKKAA

[3] = biological target: T2, recombinant HMGCR protein (Homo sapiens, UniProt P04035); test: HMG-CoA reductase activity assay; format: biochemical
T2 sequence (P04035 426-888 limits assumed): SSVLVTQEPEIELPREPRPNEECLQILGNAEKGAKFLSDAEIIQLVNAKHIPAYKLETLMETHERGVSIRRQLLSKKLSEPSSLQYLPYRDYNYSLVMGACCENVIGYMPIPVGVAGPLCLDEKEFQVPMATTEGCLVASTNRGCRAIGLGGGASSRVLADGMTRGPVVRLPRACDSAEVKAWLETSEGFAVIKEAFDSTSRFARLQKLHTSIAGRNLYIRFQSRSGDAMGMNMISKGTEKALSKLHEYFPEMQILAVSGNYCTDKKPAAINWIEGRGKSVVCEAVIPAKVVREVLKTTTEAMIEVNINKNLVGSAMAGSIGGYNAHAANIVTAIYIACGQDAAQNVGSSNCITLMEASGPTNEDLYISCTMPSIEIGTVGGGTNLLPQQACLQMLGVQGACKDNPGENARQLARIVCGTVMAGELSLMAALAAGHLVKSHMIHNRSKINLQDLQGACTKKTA

[4] = system: MFD-induced hypercholesterolemia; test: MFD-induced mouse model of hypercholesterolemia; format: in vivo, C57BL/6 mice; details: MFD mice
How it was run: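 Male C57BL/6 mice (20–24 g) were fed medium-fat diet (12% fat, 0.5% sodium cholate, 1.25% cholesterol) with 3 weeks' induction. Survival, body weight and food intake were logged weekly. Sixteen hours post-dose, retro-orbital serum TC, LDL-C and TG were measured on an automated analyser (one-way ANOVA, mean ± SD).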

HMGCR [5] = biological target: T3, HMGCR (Homo sapiens, UniProt P04035); test: Western blot of HMGCR level in HepG2 cells; format: cell-based
T3 sequence (P04035 1-888): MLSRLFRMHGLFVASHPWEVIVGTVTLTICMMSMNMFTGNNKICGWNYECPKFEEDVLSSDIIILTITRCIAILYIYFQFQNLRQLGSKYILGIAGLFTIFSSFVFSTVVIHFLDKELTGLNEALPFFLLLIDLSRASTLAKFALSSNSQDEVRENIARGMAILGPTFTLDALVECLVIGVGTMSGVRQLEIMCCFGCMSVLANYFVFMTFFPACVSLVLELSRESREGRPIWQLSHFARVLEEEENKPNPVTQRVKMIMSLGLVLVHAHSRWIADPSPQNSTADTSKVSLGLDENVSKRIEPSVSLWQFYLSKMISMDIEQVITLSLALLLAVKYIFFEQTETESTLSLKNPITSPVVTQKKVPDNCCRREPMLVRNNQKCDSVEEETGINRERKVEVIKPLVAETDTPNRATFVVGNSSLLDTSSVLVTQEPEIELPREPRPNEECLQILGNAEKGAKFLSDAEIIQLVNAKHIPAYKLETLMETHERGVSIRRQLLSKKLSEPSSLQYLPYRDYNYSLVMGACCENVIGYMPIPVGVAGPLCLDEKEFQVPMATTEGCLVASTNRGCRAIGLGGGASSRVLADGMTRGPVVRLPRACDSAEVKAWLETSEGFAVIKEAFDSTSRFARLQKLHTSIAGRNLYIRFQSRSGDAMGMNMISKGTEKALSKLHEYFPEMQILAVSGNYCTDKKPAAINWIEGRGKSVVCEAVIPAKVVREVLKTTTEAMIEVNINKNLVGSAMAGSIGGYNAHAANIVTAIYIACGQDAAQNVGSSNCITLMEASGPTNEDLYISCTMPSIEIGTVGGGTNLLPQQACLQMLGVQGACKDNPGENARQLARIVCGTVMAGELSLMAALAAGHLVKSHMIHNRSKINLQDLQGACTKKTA

[6] = Chemical stability in saline; format: physicochemical; details: pH 7.4, 37 °C, 24 h
[7] = previously reported in mice ref 53; cited from earlier work

SMILES: Cc1ncsc1-c1ccc(CNC(=O)[C@@H]2C[C@@H](O)CN2C(=O)[C@@H](NC(=O)CCCCCCCCCCNC(=O)O[C@H]2C[C@@H](C)C=C3C=C[C@H](C)[C@H](CC[C@@H]4C[C@@H](O)CC(=O)O4)[C@H]32)C(C)(C)C)cc1 [Compound 21b, (1S,3R,7S,8S,8aR)-8-(2-((2R,4R)-4-Hydroxy-6-oxotetrahydro-2H-pyran-2-yl)ethyl)-3,7-dimethyl-1,2,3,7,8,8a-hexahydronaphthalen-1-yl (11-(((S)-1-((2S,4R)-4-hydroxy-2-((4-(4-methylthiazol-5-yl)benzyl)carbamoyl)pyrrolidin-1-yl)-3,3-dimethyl-1-oxobutan-2-yl)amino)-11-oxoundecyl)carbamate]
- half-life at 1 μmol/L ([1]; mouse, liver microsomes): 4.18 min
- CLint scaled at 1 μmol/L ([1]; mouse, liver microsomes, pH 7.4, CLint (mL/min/kg), mouse liver microsomes, mean of duplicate): 416 mL/min/kg
- Hepatic HMGCR level (HMGCR [2]): robust HMGCR degradation
- pIC50 [3]: 5.88
- Serum total cholesterol (TC), LDL-C and triglyceride (TG) ([4]; 20 mg/kg p.o. once daily, 5 weeks): moderate decrease
- Serum TC and cholesteryl esters ([4]; 60 mg/kg p.o. once daily, 5 weeks): significantly reduced to lower levels
- Hepatic TC and TG ([4]; 20 or 60 mg/kg p.o. once daily, 5 weeks): reduced hepatic TC and TG in a dose-dependent manner
- Tolerability (body weight and food intake) ([4]; oral once a day for 5 weeks): well tolerated; also recorded: no apparent change of body weight and food intake
- Steatosis and lipid deposition in liver sections (H&E, oil red O) ([4]; p.o. once daily, 5 weeks): ameliorated MFD-induced steatosis and lipid deposition
- Dmax at 1 µM (HMGCR [5]; HepG2, read-out: maximum degradation (Dmax)): 56%

- Chemical stability (decomposition) [6]: over half decomposition
- pIC50 [3]: 5.73
SMILES: C[C@H]1C=C2C=C[C@H](C)[C@H](CC[C@@H]3C[C@@H](O)CC(=O)O3)[C@H]2[C@@H](OC(=O)NCCOCCOCCNc2cccc3c2C(=O)N(C2CCC(=O)NC2=O)C3=O)C1 (stereo partly drawn) [Compound 16b, (1S,3R,7S,8S,8aR)-8-(2-((2R,4R)-4-Hydroxy-6-oxotetrahydro-2H-pyran-2-yl)ethyl)-3,7-dimethyl-1,2,3,7,8,8a-hexahydronaphthalen-1-yl (2-(2-(2-((2-(2,6-dioxopiperidin-3-yl)-1,3-dioxoisoindolin-4-yl)amino)ethoxy)ethoxy)ethyl)carbamate]

- pIC50 [3]: 5.81
SMILES: Cc1ncsc1-c1ccc(CNC(=O)[C@@H]2C[C@@H](O)CN2C(=O)[C@@H](NC(=O)CCCCCCCNC(=O)O[C@H]2C[C@@H](C)C=C3C=C[C@H](C)[C@H](CC[C@@H]4C[C@@H](O)CC(=O)O4)[C@H]32)C(C)(C)C)cc1 [Compound 21a, (1S,3R,7S,8S,8aR)-8-(2-((2R,4R)-4-Hydroxy-6-oxotetrahydro-2H-pyran-2-yl)ethyl)-3,7-dimethyl-1,2,3,7,8,8a-hexahydronaphthalen-1-yl (8-(((S)-1-((2S,4R)-4-hydroxy-2-((4-(4-methylthiazol-5-yl)benzyl)carbamoyl)pyrrolidin-1-yl)-3,3-dimethyl-1-oxobutan-2-yl)amino)-8-oxooctyl)carbamate]

SMILES: CC[C@H](C)C(=O)O[C@H]1C[C@@H](C)C=C2C=C[C@H](C)[C@H](CC[C@@H](O)C[C@@H](O)CC(=O)O)[C@H]21 [lovastatin acid]
- Tmax [7]: 90 min

- CLint ([1]; mouse liver microsomes, mean of duplicate): 7516 mL/min/kg
- half-life at 1 μmol/L ([1]; mouse, liver microsomes): 0.73 min
- Hepatic HMGCR level (HMGCR [2]): retained high HMGCR level
SMILES: CC[C@H](C)C(=O)O[C@H]1C[C@@H](C)C=C2C=C[C@H](C)[C@H](CC[C@@H]3C[C@@H](O)CC(=O)O3)[C@H]21 [Lovastatin, lovastatin, reference compound]
- Effect on HMGCR expression (HMGCR [5]; HepG2 cells, range of concentrations (0.1, 1, 3, 10 μmol/L), 16 h): remarkably upregulated HMGCR in a dose-dependent manner
- Tmax [7]: 120 min

- pIC50 [3]: 5.90
SMILES: C[C@H]1C=C2C=C[C@H](C)[C@H](CC[C@@H]3C[C@@H](O)CC(=O)O3)[C@H]2[C@@H](OC(=O)NCCCOCCOCCOCCCNc2cccc3c2C(=O)N(C2CCC(=O)NC2=O)C3=O)C1 (stereo partly drawn) [Compound 16a, (1S,3R,7S,8S,8aR)-8-(2-((2R,4R)-4-Hydroxy-6-oxotetrahydro-2H-pyran-2-yl)ethyl)-3,7-dimethyl-1,2,3,7,8,8a-hexahydronaphthalen-1-yl (3-(2-(2-(3-((2-(2,6-dioxopiperidin-3-yl)-1,3-dioxoisoindolin-4-yl)amino)propoxy)ethoxy)ethoxy)propyl)carbamate]

- pIC50 [3]: 5.60
SMILES: C[C@H]1C=C2C=C[C@H](C)[C@H](CC[C@@H]3C[C@@H](O)CC(=O)O3)[C@H]2[C@@H](OC(=O)NCCCNc2cccc3c2C(=O)N(C2CCC(=O)NC2=O)C3=O)C1 (stereo partly drawn) [Compound 16c, (1S,3R,7S,8S,8aR)-8-(2-((2R,4R)-4-Hydroxy-6-oxotetrahydro-2H-pyran-2-yl)ethyl)-3,7-dimethyl-1,2,3,7,8,8a-hexahydronaphthalen-1-yl (3-((2-(2,6-dioxopiperidin-3-yl)-1,3-dioxoisoindolin-4-yl)amino)propyl)carbamate]
